Reference: ChEMBL document CHEMBL4346672, “Antimicrobial and KPC/AmpC inhibitory activity of functionalized benzosiloxaboroles” (Eur J Med Chem, 2019)
Converted amounts (≈) assume the structure as drawn. The source made the active and inactive calls. The calls are words filed in the database; no cut-off is given here.

Assays:
[1] = system: Meyerozyma guilliermondii; assay: Antifungal activity against Candida guilliermondii IBA 155 assessed as decrease in fungal cell growth incubated for 24 hrs by E-test; type: functional; conditions: IBA 155, 24 h
Method in brief: (§1)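 Yeasts were first subcultured on Sabouraud dextrose agar at 30 °C for 24–48 h. […] The MIC was recorded per Etest recommendations, which covers cases where macro-colonies persist inside the ellipse.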

Candida parapsilosis [2] = assay: Antifungal activity against Candida parapsilosis ATCC 22019 assessed as decrease in fungal cell growth incubated for 24 hrs by E-test; type: functional; conditions: Lodderomyces parapsilosis, ATCC 22019, 24 h; method in brief: as §1
Candida tropicalis [3] = assay: Antifungal activity against Candida tropicalis IBA 171 assessed as decrease in fungal cell growth incubated for 24 hrs by E-test; type: functional; conditions: IBA 171, 24 h; method in brief: as §1
Saccharomyces cerevisiae [4] = assay: Antifungal activity against Saccharomyces cerevisiae ATCC 9763 diameter of zone inhibition at 0.025 mg incubated for 24 hrs by disc diffusion method; type: functional; conditions: ATCC 9763, 24 h, read-out: DIZ
Method in brief: (§2)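 Disc diffusion on Mueller-Hinton II agar with 2% glucose and 0.5 mg/L methylene blue. Compounds were dissolved in DMSO. Yeasts were subcultured on Sabouraud dextrose agar for 24–48 h at 30 °C before testing. Plates were incubated at 35 °C for 24 h.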

Candida albicans [5] = assay: Antifungal activity against Candida albicans ATCC 90028 assessed as diameter of zone inhibition at 0.025 mg incubated for 24 hrs by disc diffusion method; type: functional; conditions: ATCC 90028, 24 h, read-out: DIZ; method in brief: as §2
Candida tropicalis [6] = assay: Antifungal activity against Candida tropicalis IBA 171 assessed as diameter of zone inhibition at 0.025 mg incubated for 24 hrs by disc diffusion method; type: functional; conditions: IBA 171, 24 h, read-out: DIZ; method in brief: as §2
Candida albicans [7] = assay: Antifungal activity against Candida albicans ATCC 90028 assessed as decrease in fungal cell growth incubated for 24 hrs by E-test; type: functional; conditions: ATCC 90028, 24 h
Method in brief: (§3)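 Yeast strains were stored at -80 °C and subcultured twice on Sabouraud dextrose agar for 24–48 h at 30 °C before testing.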

Candida parapsilosis [8] = assay: Antifungal activity against Candida parapsilosis ATCC 22019 assessed as diameter of zone inhibition at 0.025 mg incubated for 24 hrs by disc diffusion method; type: functional; conditions: Lodderomyces parapsilosis, ATCC 22019, 24 h; read-out: DIZ; method in brief: as §2
Pichia kudriavzevii [9] = assay: Antifungal activity against Candida krusei ATCC 6258 assessed as diameter of zone inhibition at 0.025 mg incubated for 24 hrs by disc diffusion method; type: functional; conditions: ATCC 6258, 24 h, read-out: DIZ; method in brief: as §2
[10] = system: Meyerozyma guilliermondii; assay: Antifungal activity against Candida guilliermondii IBA 155 assessed as diameter of zone inhibition at 0.025 mg incubated for 24 hrs by disc diffusion method; type: functional; conditions: IBA 155, 24 h, read-out: DIZ; method in brief: as §2
Saccharomyces cerevisiae [11] = assay: Antifungal activity against Saccharomyces cerevisiae ATCC 9763 assessed as decrease in fungal cell growth incubated for 24 hrs by E-test; type: functional; conditions: ATCC 9763, 24 h; method in brief: as §3
Pichia kudriavzevii [12] = assay: Antifungal activity against Candida krusei ATCC 6258 assessed as decrease in fungal cell growth incubated for 24 hrs by E-test; type: functional; conditions: ATCC 6258, 24 h; method in brief: as §1
Pseudomonas aeruginosa [13] = assay: Antibacterial activity against Pseudomonas aeruginosa ATCC 27853 assessed as diameter of zone inhibition measured after 18 hrs by CLSI disc diffusion method; type: functional, organism-based
Method in brief: (§4)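 Disc diffusion on Mueller-Hinton II agar. Compounds dissolved in DMSO. Strains stored at -80 °C and subcultured twice on tryptic soy agar before testing. Inhibition zones read after 35 °C, 18 h.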

Escherichia coli [14] = assay: microbe, parasite or virus in culture; conditions: ATCC 25922, 18 h
Enterobacter cloacae [15] = assay: microbe, parasite or virus in culture; conditions: DSM 6234, 18 h
[16] = system: Bordetella bronchiseptica; assay: Antibacterial activity against Bordetella bronchiseptica ATCC 4617 assessed as diameter of zone inhibition measured after 18 hrs by CLSI disc diffusion method; type: functional; method in brief: as §4
Serratia marcescens = assay: Antibacterial activity against Serratia marcescens ATCC 13880 measured after 18 hrs by CLSI broth dilution method; type: functional; conditions: ATCC 13880, 18 h
Method in brief: (§5)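 Broth MIC in Mueller-Hinton II broth following CLSI, compounds dissolved in DMSO. Strains subcultured twice on tryptic soy agar before testing. Growth read after 35 °C, 18 h.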

Burkholderia cepacia [17] = assay: Antibacterial activity against Burkholderia cepacia ATCC 25416 assessed as diameter of zone inhibition measured after 18 hrs by CLSI disc diffusion method; type: functional; method in brief: as §4
Enterococcus faecium [18] = assay: Bactericidal activity against Enterococcus faecium ATCC 6057 measured after 18 hrs by CLSI broth dilution method; type: functional; conditions: ATCC 6057, 18 h
Method in brief: (§6)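 Strains stored at -80 °C and subcultured twice on tryptic soy agar before testing. Compounds dissolved in DMSO. […] MBC then determined per CLSI recommendations.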

Staphylococcus aureus [19] = assay: microbe, parasite or virus in culture; conditions: ATCC 6538P, 18 h, read-out: DIZ
[20] = system: Stenotrophomonas maltophilia; assay: Antibacterial activity against Stenotrophomonas maltophilia ATCC 13637 measured after 18 hrs by CLSI broth dilution method; type: functional; conditions: ATCC 13637, 18 h; method in brief: as §5
Acinetobacter baumannii [21] = assay: microbe, parasite or virus in culture; conditions: ATCC 19606, 18 h
Enterobacter cloacae [22] = assay: Antibacterial activity against Enterobacter cloacae DSM 6234 measured after 18 hrs by CLSI broth dilution method; type: functional; conditions: DSM 6234, 18 h; method in brief: as §5
Acinetobacter baumannii [23] = assay: Antibacterial activity against Acinetobacter baumannii ATCC 19606 measured after 18 hrs by CLSI broth dilution method; type: functional; conditions: ATCC 19606, 18 h; method in brief: as §5
Enterococcus faecalis [24] = assay: Bactericidal activity against Enterococcus faecalis ATCC 29212 measured after 18 hrs by CLSI broth dilution method; type: functional; conditions: ATCC 29212, 18 h; method in brief: as §6
Enterococcus faecalis [25] = assay: Antibacterial activity against Enterococcus faecalis ATCC 29212 measured after 18 hrs by CLSI broth dilution method; type: functional; conditions: ATCC 29212, 18 h; method in brief: as §5
Proteus mirabilis [26] = assay: Antibacterial activity against Proteus mirabilis ATCC 12453 measured after 18 hrs by CLSI broth dilution method; type: functional; conditions: ATCC 12453, 18 h; method in brief: as §5
[27] = system: Staphylococcus epidermidis; assay: Bactericidal activity against Staphylococcus epidermidis ATCC 12228 measured after 18 hrs by CLSI broth dilution method; type: functional; conditions: ATCC 12228, 18 h; method in brief: as §6
[28] = system: Bordetella bronchiseptica; assay: Bactericidal activity against Bordetella bronchiseptica ATCC 4617 measured after 18 hrs by CLSI broth dilution method; type: functional; conditions: ATCC 4617, 18 h; method in brief: as §6
Acinetobacter baumannii [29] = assay: Antibacterial activity against Acinetobacter baumannii ATCC 19606 assessed as diameter of zone inhibition measured after 18 hrs by CLSI disc diffusion method; type: functional; method in brief: as §4
[30] = system: Staphylococcus epidermidis; assay: microbe, parasite or virus in culture; conditions: ATCC 12228, 18 h, read-out: DIZ
Proteus mirabilis [31] = assay: Antibacterial activity against Proteus mirabilis ATCC 12453 assessed as diameter of zone inhibition measured after 18 hrs by CLSI disc diffusion method; type: functional; method in brief: as §4
Pseudomonas aeruginosa [32] = assay: Antibacterial activity against Pseudomonas aeruginosa ATCC 27853 measured after 18 hrs by CLSI broth dilution method; type: functional; conditions: ATCC 27853, 18 h; method in brief: as §5
Staphylococcus aureus [33] = assay: Antibacterial activity against Staphylococcus aureus ATCC 6538P measured after 18 hrs by CLSI broth dilution method; type: functional; method in brief: as §5
Escherichia coli [34] = assay: Antibacterial activity against Escherichia coli ATCC 25922 assessed as diameter of zone inhibition measured after 18 hrs by CLSI disc diffusion method; type: functional; method in brief: as §4
Burkholderia cepacia [35] = assay: Antibacterial activity against Burkholderia cepacia ATCC 25416 measured after 18 hrs by CLSI broth dilution method; type: functional; conditions: ATCC 25416, 18 h; method in brief: as §5
Enterobacter cloacae [36] = assay: Antibacterial activity against Enterobacter cloacae DSM 6234 assessed as diameter of zone inhibition measured after 18 hrs by CLSI disc diffusion method; type: functional; method in brief: as §4
Escherichia coli [37] = assay: Antibacterial activity against Escherichia coli ATCC 25922 measured after 18 hrs by CLSI broth dilution method; type: functional; conditions: ATCC 25922, 18 h; method in brief: as §5
Staphylococcus aureus [38] = assay: Bactericidal activity against Staphylococcus aureus ATCC 6538P measured after 18 hrs by CLSI broth dilution method; type: functional; method in brief: as §6
Klebsiella pneumoniae [39] = assay: Antibacterial activity against Klebsiella pneumoniae ATCC 13883 measured after 18 hrs by CLSI broth dilution method; type: functional; conditions: ATCC 13883, 18 h; method in brief: as §5
[40] = system: Staphylococcus epidermidis; assay: Antibacterial activity against Staphylococcus epidermidis ATCC 12228 measured after 18 hrs by CLSI broth dilution method; type: functional; conditions: ATCC 12228, 18 h; method in brief: as §5
Enterococcus faecium [41] = assay: Antibacterial activity against Enterococcus faecium ATCC 6057 measured after 18 hrs by CLSI broth dilution method; type: functional; conditions: ATCC 6057, 18 h; method in brief: as §5
Burkholderia cepacia [42] = assay: Bactericidal activity against Burkholderia cepacia ATCC 25416 measured after 18 hrs by CLSI broth dilution method; type: functional; conditions: ATCC 25416, 18 h; method in brief: as §6
[43] = system: Bordetella bronchiseptica; assay: Antibacterial activity against Bordetella bronchiseptica ATCC 4617 measured after 18 hrs by CLSI broth dilution method; type: functional; conditions: ATCC 4617, 18 h; method in brief: as §5
Bacillus subtilis = assay: microbe, parasite or virus in culture; conditions: ATCC 6633, 18 h, read-out: DIZ
[44] = system: Stenotrophomonas maltophilia; assay: Antibacterial activity against Stenotrophomonas maltophilia ATCC 13637 assessed as diameter of zone inhibition measured after 18 hrs by CLSI disc diffusion method; type: functional; method in brief: as §4
Klebsiella pneumoniae [45] = assay: microbe, parasite or virus in culture; conditions: ATCC 13883, 18 h

## OC(Cn1cncn1)(Cn1cncn1)c1ccc(F)cc1F [FLUCONAZOLE]
[1]
  MIC: 0.75 µg/mL (≈ 2.45 µM)
Candida parapsilosis [2]
  MIC: 2 µg/mL (≈ 6.53 µM)
Candida tropicalis [3]
  MIC: 0.38 µg/mL (≈ 1.24 µM)
Saccharomyces cerevisiae [4]
  zone of inhibition at 25 µg/disc: 12 mm
Candida albicans [5]
  zone of inhibition at 25 µg/disc: 43 mm
Candida tropicalis [6]
  zone of inhibition at 25 µg/disc: 39 mm
Candida albicans [7]
  MIC: 1 µg/mL (≈ 3.27 µM)
Candida parapsilosis [8]
  zone of inhibition at 25 µg/disc: 32 mm
Pichia kudriavzevii [9]
  zone of inhibition at 25 µg/disc: 16 mm
[10]
  zone of inhibition at 25 µg/disc: 40 mm
Saccharomyces cerevisiae [11]
  MIC: 16 µg/mL (≈ 52.2 µM)
Pichia kudriavzevii [12]
  MIC: 64 µg/mL (≈ 209 µM)

## O=C1CN(/N=C/c2ccc([N+](=O)[O-])o2)C(=O)N1 [NITROFURANTOIN]
Pseudomonas aeruginosa [13]
  diameter of the inhibition zone (DIZ): inactive
Escherichia coli [14]
  MBC: 8 µg/mL (≈ 33.6 µM)
Enterobacter cloacae [15]
  MBC: 32 µg/mL (≈ 134 µM)
[16]
  diameter of the inhibition zone (DIZ): inactive
Serratia marcescens
  MIC: 128 µg/mL (≈ 537 µM)
Burkholderia cepacia [17]
  diameter of the inhibition zone (DIZ): 12 mm
Enterococcus faecium [18]
  MBC: > 128 µg/mL
Staphylococcus aureus [19]
  zone of inhibition at 300 µg/disc: 24 mm
[20]
  MIC: 128 µg/mL (≈ 537 µM)
Acinetobacter baumannii [21]
  MBC: 128 µg/mL (≈ 537 µM)
Enterobacter cloacae [22]
  MIC: 32 µg/mL (≈ 134 µM)
Acinetobacter baumannii [23]
  MIC: 64 µg/mL (≈ 269 µM)
Enterococcus faecalis [24]
  MBC: 128 µg/mL (≈ 537 µM)
Enterococcus faecalis [25]
  MIC: 8 µg/mL (≈ 33.6 µM)
Proteus mirabilis [26]
  MIC: 128 µg/mL (≈ 537 µM)
[27]
  MBC: 8 µg/mL (≈ 33.6 µM)
[28]
  MBC: 128 µg/mL (≈ 537 µM)
Acinetobacter baumannii [29]
  diameter of the inhibition zone (DIZ): 9 mm
[30]
  zone of inhibition at 300 µg/disc: 31 mm
Proteus mirabilis [31]
  diameter of the inhibition zone (DIZ): 9 mm
Pseudomonas aeruginosa [32]
  MIC: > 128 µg/mL
Staphylococcus aureus [33]
  MIC: 8 µg/mL (≈ 33.6 µM)
Escherichia coli [34]
  diameter of the inhibition zone (DIZ): 24 mm
Burkholderia cepacia [35]
  MIC: 32 µg/mL (≈ 134 µM)
Enterobacter cloacae [36]
  diameter of the inhibition zone (DIZ): 17 mm
Escherichia coli [37]
  MIC: 8 µg/mL (≈ 33.6 µM)
Staphylococcus aureus [38]
  MBC: 16 µg/mL (≈ 67.2 µM)
Klebsiella pneumoniae [39]
  MIC: 32 µg/mL (≈ 134 µM)
[40]
  MIC: 4 µg/mL (≈ 16.8 µM)
Enterococcus faecium [41]
  MIC: 8 µg/mL (≈ 33.6 µM)
Burkholderia cepacia [42]
  MBC: 32 µg/mL (≈ 134 µM)
[43]
  MIC: 64 µg/mL (≈ 269 µM)
Bacillus subtilis
  zone of inhibition at 300 µg/disc: 30 mm
[44]
  diameter of the inhibition zone (DIZ): inactive
Klebsiella pneumoniae [45]
  MBC: 32 µg/mL (≈ 134 µM)
